Results published in ChEMBL document CHEMBL5576140, “Computational Design of Pore-Forming Peptides with Potent Antimicrobial and Anticancer Activities” (J Med Chem, 2024).
Active and inactive are the calls of the source.

What was measured:
[1] = system: Escherichia coli; experiment: Induction of outer membrane permeabilization in Escherichia coli ATCC 11775 measured for 20 mins by NPN uptake assay; assay type: functional, organism-based
[2] = Anti-cancer activity against human NHDF cells incubated for 72 hrs by Cell Titer Glo assay; assay type: toxicity, cell-based
[3] = system: HL-60; experiment: pH-dependent anticancer activity against human HL-60 cells in DMEM medium at 10 uM incubated for 1 hr; assay type: functional, cell-based
In short: (§1)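 Cells cultured in RPMI, DMEM or PBS, each adjusted to pH 8, 7 or 6, plus one unadjusted (~7.6). Peptide at 10 μM for only 1 h, to limit pH drift from CO₂-bicarbonate buffering. Cell viability read. Controls were melittin, ampicillin and PBS. Two independent repetitions; effects analysed by ANOVA.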

[4] = Toxicity against reconstructed human skin model assessed as irritation at 50 uM incubated for 1 hr followed by compound washout measured after 42 hrs by MTT assay; assay type: tissue-based, Skin of body
In short: (§2)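 Reconstructed human epidermis with stratum corneum, per OECD TG 439 skin irritation guideline. Tissues exposed 1 h to peptide at 50 μM, then 42 h post-treatment incubation. Viability read by MTT. Controls were SDS and melittin.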

[5] = system: Monocyte; experiment: Cytotoxicity against human monocytes assessed as deleterious effect upto 50 uM by flow cytometry; assay type: toxicity, cell-based
In short: (§3)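 Whole blood from a healthy donor treated with peptides up to 50 μM; effect on B and T lymphocytes, granulocytes and monocytes assessed.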

[6] = Toxicity in neutropenic CD-1 mouse deep thigh infection model infected with Acinetobacter baumannii ATCC 19606 assessed as body weight change at 1.33 mg/kg, ip measured after 4 days; assay type: organism-based; conditions: in vivo, 96 h, time 4 day
In short: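 Neutropenic mice infected intramuscularly in the right thigh with 10⁶ cells per mL of A. baumannii ATCC 19606. […] Body weight monitored for toxicity. Euthanasia 4 days post-infection (day 8). n = 6 per group, from three inocula.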

[7] = system: Klebsiella pneumoniae; experiment: Induction of outer membrane permeabilization in Klebsiella pneumoniae ATCC 13883 measured for 20 mins by NPN uptake assay; assay type: functional, organism-based
In short: (§4)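 Outer-membrane permeabilization of Gram-negative bacteria read as rise in fluorescence of the lipophilic dye NPN, which enters only when outer-membrane integrity is compromised. Peptides applied at their MIC against the respective strain; polymyxin B and levofloxacin as reference antibiotics. Triplicates.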

[8] = system: Acinetobacter baumannii; experiment: Depolarization of cytoplasmic membrane in Acinetobacter baumannii ATCC 19606 at MIC measured for 45 mins by DiSC3-(5) dye based assay; assay type: functional, organism-based
In short: (§5)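 Bacteria loaded with membrane-potential dye DiSC3-(5), then treated with peptide at its MIC for the respective strain; depolarization read as rise in dye fluorescence; polymyxin B and levofloxacin as reference antibiotics.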

[9] = system: Staphylococcus carnosus; experiment: Antimicrobial activity against Staphylococcus carnosus CCM 4838T incubated for 24 hrs by broth microdilution assay; assay type: functional
[10] = system: K562; experiment: pH-dependent anticancer activity against human K562 cells in DMEM medium at 10 uM incubated for 1 hr; assay type: functional, cell-based; in short: as §1
[11] = system: MCF7; experiment: pH-dependent anticancer activity against human MCF7 cells in DMEM medium at 10 uM incubated for 1 hr; assay type: functional, cell-based; in short: as §1
[12] = system: HL-60; experiment: pH-dependent anticancer activity against human HL-60 cells in PBS medium at 10 uM incubated for 1 hr; assay type: functional, cell-based; in short: as §1
[13] = system: K562; experiment: pH-dependent anticancer activity against human K562 cells in PBS medium at 10 uM incubated for 1 hr; assay type: functional, cell-based; in short: as §1
[14] = Toxicity against reconstructed human skin model assessed as tissue viability at 50 uM incubated for 1 hr followed by compound washout measured after 42 hrs by MTT assay; assay type: tissue-based, Skin of body; conditions: read-out: Activity; in short: as §2
[15] = Stability in simulated pore POPC lipid bilayer membrane; assay type: physicochemical
In short: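 Coarse-grained MD with the "scaled" Martini force field, peptides in POPC membrane, 51 μs. Counts transmembrane peptides at 51 μs. Water beads within 2 nm vertically of membrane centre and peptide–peptide interaction energy averaged over 48–51 μs. Contacts (salt bridge or stacking) scored below 0.8 nm and called stable if present ≥50% of the time.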

[16] = system: Staphylococcus aureus; experiment: Depolarization of cytoplasmic membrane in Staphylococcus aureus ATCC 12600 at MIC measured for 45 mins by DiSC3-(5) dye based assay; assay type: functional, organism-based; in short: as §5
[17] = system: MCF7; experiment: Induction of apoptosis in human MCF7 cells in DMEM medium at pH 6 assessed as increase in cleaved capase-3 level at 10 uM; assay type: functional, cell-based
In short: (§6)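 MCF-7 cells treated with peptides at pH 6; apoptosis detected by immunoblotting for cleaved PARP and cleaved caspase-3.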

[18] = system: SUD4; experiment: Anti-cancer activity against human SU-DHL-4 cells incubated for 24 hrs by WST assay; assay type: functional, cell-based; conditions: SU-DHL-4, 24 h
[19] = system: Enterococcus faecium; experiment: Depolarization of cytoplasmic membrane in Enterococcus faecium ATCC 700221 at MIC measured for 45 mins by DiSC3-(5) dye based assay; assay type: functional, organism-based; in short: as §5
[20] = system: Acinetobacter baumannii; experiment: Induction of outer membrane permeabilization in Acinetobacter baumannii ATCC 19606 measured for 20 mins by NPN uptake assay; assay type: functional, organism-based
[21] = system: HCT-116; experiment: pH-dependent anticancer activity against human HCT-116 cells in DMEM medium at 10 uM incubated for 1 hr; assay type: functional, cell-based; in short: as §1
[22] = system: K562; experiment: pH-dependent anticancer activity against human K562 cells in RPMI medium at 10 uM incubated for 1 hr; assay type: functional, cell-based; in short: as §1
[23] = system: MOLM-13; experiment: Anti-cancer activity against human MOLM-13 cells incubated for 24 hrs by WST assay; assay type: functional, cell-based; conditions: MOLM-13, 24 h
[24] = system: T-cell line; experiment: Cytotoxicity against human T-lymphocytes assessed as deleterious effect upto 50 uM by flow cytometry; assay type: toxicity, cell-based; in short: as §3
[25] = system: Pseudomonas aeruginosa; experiment: Depolarization of cytoplasmic membrane in Pseudomonas aeruginosa PAO1 at MIC measured for 45 mins by DiSC3-(5) dye based assay; assay type: functional, organism-based; in short: as §5
[26] = system: Pseudomonas aeruginosa; experiment: Induction of outer membrane permeabilization in Pseudomonas aeruginosa PAO1 measured for 20 mins by NPN uptake assay; assay type: functional, organism-based; in short: as §4
[27] = system: HL-60; experiment: Anti-cancer activity against human HL-60 cells at 10 uM incubated for 30 mins; assay type: functional, cell-based
[28] = system: HCT-116; experiment: pH-dependent anticancer activity against human HCT-116 cells in PBS medium at 10 uM incubated for 1 hr; assay type: functional, cell-based; in short: as §1
[29] = system: HL-60; experiment: pH-dependent anticancer activity against human HL-60 cells in RPMI medium at 10 uM incubated for 1 hr; assay type: functional, cell-based; in short: as §1
[30] = system: HCT-116; experiment: pH-dependent anticancer activity against human HCT-116 cells in RPMI medium at 10 uM incubated for 1 hr; assay type: functional, cell-based; in short: as §1
[31] = system: MCF7; experiment: pH-dependent anticancer activity against human MCF7 cells in PBS medium at 10 uM incubated for 1 hr; assay type: functional, cell-based; in short: as §1
[32] = system: Acinetobacter baumannii; experiment: Anti-infective activity against Acinetobacter baumannii ATCC 19606 infected in neutropenic CD-1 mouse deep thigh infection model assessed as reduction in bacterial load at 1.33 mg/kg, ip measured after 4 days; assay type: functional, organism-based; conditions: time 4.0 day
In short: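 Neutropenic mice infected intramuscularly in right thigh with 10⁶ cells per mL A. baumannii ATCC 19606; single intraperitoneal peptide dose at 10× MIC; bacterial load determined 4 days after treatment (euthanized day 8); n = 6 per group from three inocula; one-way ANOVA with Dunnett's test versus untreated.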

[33] = system: B cell; experiment: Cytotoxicity against human B-lymphocytes assessed as deleterious effect upto 50 uM by flow cytometry; assay type: toxicity, cell-based; in short: as §3
[34] = system: MCF7; experiment: Induction of apoptosis in human MCF7 cells in DMEM medium at pH 6 assessed as increase in cleaved PARP level at 10 uM; assay type: functional, cell-based; in short: as §6
[35] = system: Klebsiella pneumoniae; experiment: Depolarization of cytoplasmic membrane in Klebsiella pneumoniae ATCC 13883 at MIC measured for 45 mins by DiSC3-(5) dye based assay; assay type: functional, organism-based; in short: as §5
[36] = system: Escherichia coli; experiment: Depolarization of cytoplasmic membrane in Escherichia coli ATCC 11775 at MIC measured for 45 mins by DiSC3-(5) dye based assay; assay type: functional, organism-based; in short: as §5
[37] = Cytotoxicity against human granulocytes assessed as deleterious effect upto 50 uM by flow cytometry; assay type: toxicity, cell-based; conditions: granulocyte; in short: as §3
[38] = Anti-cancer activity against human MEC-1 cells incubated for 24 hrs by WST assay; assay type: functional, cell-based; conditions: MEC1, 24 h
[39] = system: MCF7; experiment: pH-dependent anticancer activity against human MCF7 cells in RPMI medium at 10 uM incubated for 1 hr; assay type: functional, cell-based; in short: as §1

H-HHHHLKKILKKLFQFINQLDNQLQDIHHHH-OH
> 200 µM: IC50 at 72 h [2]
inactive: Activity [20] | Activity [32]
active: Activity [1] | Activity [3] | Activity [7] | Activity [8] | Activity [10] | Activity [11] | Activity [12] | Activity [13] | Activity [16] | Activity [17] | Activity [19] | Activity [21] | Activity [22] | Activity [25] | Activity [26] | Activity [27] | Activity [28] | Activity [29] | Activity [30] | Activity [31] | Activity [34] | Activity [35] | Activity [36] | Activity [39]
1 µM: IC50 [18] | IC50 [23] | IC50 [38]
Stable: Stability [15]
100%: viability at 1 h, 50 µM [14]
> 50 µM: MIC [9]
Non-Toxic: Activity [4] | Activity [5] | Activity [6] | Activity [24] | Activity [33] | Activity [37]
